In ChEMBL document CHEMBL3044755, “5-Methyl-1,2,3-thiadiazoles synthesized via ugi reaction and their fungicidal and antiviral activities” (J Agric Food Chem, 2010) one finds inhibition of growth and inhibition data, which are given here for six compounds.

Format in all cases: functional
One assay has as its system Alternaria solani. Kind of assay: Fungicidal activity against Alternaria solani at 50 ug/ml by growth inhibition method. The conditions noted are these: read-out: GI. The essentials:
(§1)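 Mycelial growth inhibition on potato dextrose agar. The panel covered Alternaria solani, Botrytis cinerea, Cercospora arachidicola, C. beticola, Colletotrichum lagenarium, Fusarium oxysporum, Gibberella zeae, Puccinia triticina, Phytophthora infestans, Physalospora piricola, Pellicularia sasakii and Rhizoctonia solani.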

Assay [1] concerns Botryosphaeria berengeriana. Kind of assay: Fungicidal activity against Botryosphaeria berengeriana at 50 ug/ml by growth inhibition method. Particulars: read-out: GI. The essentials:
as §1

Another assay has as its system Colletotrichum lagenaria. Kind of assay: Fungicidal activity against Colletotrichum lagenaria at 50 ug/ml by growth inhibition method. Particulars: read-out: GI. In a few lines:
as §1

Another assay has as its system Phytophthora infestans. Kind of assay: Fungicidal activity against Phytophthora infestans at 50 ug/ml by growth inhibition method. The conditions noted are these: read-out: GI. The essentials:
as §1

A further assay relates to Fusarium graminearum. Kind of assay: Fungicidal activity against Fusarium graminearum at 50 ug/ml by growth inhibition method. The conditions noted are these: read-out: GI. The essentials:
as §1

Another assay deals with Mycosphaerella arachidis. The assay can be described thus: Fungicidal activity against Mycosphaerella arachidis at 50 ug/ml by growth inhibition method. The conditions noted are these: read-out: GI. In a few lines: as §1
For assay [2], the system named is Tobacco mosaic virus. The assay can be described thus: In vitro antiviral activity against Tobacco mosaic virus (TMV) infected tobacco leaves at 100 ug/ml.
The subject of a further assay is Rhizoctonia solani. Kind of assay: Fungicidal activity against Rhizoctonia solani at 50 ug/ml by growth inhibition method. Particulars: read-out: GI. The essentials:
as §1

The subject of the next assay is Cercospora beticola. Kind of assay: Fungicidal activity against Cercospora beticola at 50 ug/ml by growth inhibition method. The conditions noted are these: read-out: GI. The essentials:
as §1

The test system of a further assay is Puccinia triticina. The assay can be described thus: Fungicidal activity against Puccinia triticina at 50 ug/ml by growth inhibition method. The conditions noted are these: read-out: GI. In a few lines:
as §1

For a further assay, the system named is Thanatephorus cucumeris. Kind of assay: Fungicidal activity against Thanatephorus cucumeris at 50 ug/ml by growth inhibition method. The conditions noted are these: read-out: GI. The essentials: as §1
Assay [3] deals with Tobacco mosaic virus. The assay can be described thus: In vitro antiviral activity against Tobacco mosaic virus (TMV) infected tobacco leaves at 500 ug/ml.

The structures appear in SMILES notation.

On to `Cc1ccc(N(C(=O)c2nnsc2C)C(C(=O)NC2CCCCC2)c2ccccc2F)cc1F` (configuration not stated), for which the inhibition of growth at 50 µg/mL with Alternaria solani is 63%; in assay [1] it was 0%; in the assay with Colletotrichum lagenaria it was 57%; in the assay on Phytophthora infestans it was 50%; with Fusarium graminearum, 73%; with Mycosphaerella arachidis, 55%. The inhibition of growth at 50 µg/mL was 59% in the assay with Rhizoctonia solani, 25% in the assay on Cercospora beticola, 0% with Puccinia triticina and 0% in the assay with Thanatephorus cucumeris. Moreover, in the assay on Tobacco mosaic virus [2], at 100 µg/mL the inhibition was 33%. Moreover, at 500 µg/mL the inhibition in the assay on Tobacco mosaic virus [3] was 58%.

Consider `Cc1ccc(N(C(=O)c2nnsc2C)C(C(=O)NC(C)C)c2ccc(Cl)cc2)cc1F` (configuration not stated), for which the inhibition of growth at 50 µg/mL in the assay with Alternaria solani was 38%; in [1] it was 0%; in the assay with Colletotrichum lagenaria it was 14%; in the assay on Phytophthora infestans, 38%; with Fusarium graminearum it was 0%; in the assay on Mycosphaerella arachidis, 0%. Also, the inhibition of growth at 50 µg/mL is 15% in the assay on Rhizoctonia solani, 13% in the assay on Cercospora beticola, 0% in the assay with Puccinia triticina and 28% in the assay on Thanatephorus cucumeris. The compound also displayed an inhibition at 100 µg/mL with Tobacco mosaic virus [2] of 20%. In the assay with Tobacco mosaic virus [3], this compound showed an inhibition at 500 µg/mL of 12%.

On to `Cc1ccc(N(C(=O)c2nnsc2C)C(C(=O)NC2CCCCC2)c2ccc(O)cc2)cc1F` (configuration not stated), for which the inhibition of growth at 50 µg/mL in the assay on Alternaria solani stood at 13%; in assay [1] it was 0%; with Colletotrichum lagenaria, 36%; in the assay with Phytophthora infestans it was 25%; in the assay on Fusarium graminearum, 14%; in the assay on Mycosphaerella arachidis, 45%. The inhibition of growth at 50 µg/mL in the assay with Rhizoctonia solani came out at 22%; with Cercospora beticola it was 25%; with Puccinia triticina, 0%; in the assay on Thanatephorus cucumeris it was 0%. This compound had an inhibition at 100 µg/mL in the assay on Tobacco mosaic virus [2] of 9%. Besides, the inhibition at 500 µg/mL in the assay with Tobacco mosaic virus [3] amounted to 34%.

On to `Cc1ccc(C(C(=O)NC(C)C)N(C(=O)c2nnsc2C)c2ccc(C)c(F)c2)cc1` (configuration not stated), for which the inhibition of growth at 50 µg/mL in the assay with Alternaria solani amounted to 31%; in [1] it was 0%; in the assay with Colletotrichum lagenaria it was 29%; with Phytophthora infestans, 13%; in the assay with Fusarium graminearum, 0%; with Mycosphaerella arachidis, 45%. In addition, the inhibition of growth at 50 µg/mL worked out at 37% with Rhizoctonia solani, 25% in the assay with Cercospora beticola, 14% in the assay with Puccinia triticina and 11% with Thanatephorus cucumeris. Besides, in the assay on Tobacco mosaic virus [2], the inhibition at 100 µg/mL was 7%. This compound registered an inhibition at 500 µg/mL in the assay with Tobacco mosaic virus [3] of 31%.

Take `Cc1ccc(N(C(=O)c2nnsc2C)C(C(=O)NC(C)C)c2ccccc2Cl)cc1F` (configuration not stated): the inhibition of growth at 50 µg/mL with Alternaria solani worked out at 0%; in assay [1], 0%; in the assay with Colletotrichum lagenaria, 14%; with Phytophthora infestans it was 25%; in the assay on Fusarium graminearum it was 0%; with Mycosphaerella arachidis it was 0%. Also, the inhibition of growth at 50 µg/mL in the assay on Rhizoctonia solani, in the assay on Cercospora beticola, with Puccinia triticina and with Thanatephorus cucumeris was 0% in each case. Further, in the assay with Tobacco mosaic virus [2], 100 µg/mL produced 23% inhibition. In the assay on Tobacco mosaic virus [3], this compound registered an inhibition at 500 µg/mL of 17%.

Regarding `Cc1ccc(N(C(=O)c2nnsc2C)C(C(=O)NC2CCCCC2)c2cccc(C(F)(F)F)c2)cc1F` (configuration not stated), the inhibition of growth at 50 µg/mL turned out to be 25% with Alternaria solani; 0% in assay [1]; 29% in the assay on Colletotrichum lagenaria; 25% in the assay on Phytophthora infestans; 14% in the assay with Fusarium graminearum; 27% in the assay on Mycosphaerella arachidis. Also, the inhibition of growth at 50 µg/mL in the assay with Rhizoctonia solani was determined as 22%; in the assay with Cercospora beticola, 25%; in the assay on Puccinia triticina, 0%; with Thanatephorus cucumeris, 13%. Moreover, in the assay with Tobacco mosaic virus [2], the inhibition at 100 µg/mL is 35%. Also, the inhibition at 500 µg/mL in the assay on Tobacco mosaic virus [3] amounted to 72%.
